These results are taken from ChEMBL document CHEMBL3994610, “A Macrocyclic Agouti-Related Protein/[Nle4,DPhe7]α-Melanocyte Stimulating Hormone Chimeric Scaffold Produces Subnanomolar Melanocortin Receptor Ligands” (J Med Chem, 2017).

The structures appear in SMILES notation. Square brackets hold non-standard residues; d marks the D form. Peptide text beside a SMILES is read from it. Dap = NC[C@H](N)C(=O)O

For assay [1], the species on record is Mus musculus. Description: Selectivity ratio of EC50 for mouse MC4R to EC50 for mouse MC3R.
The species named for assay [2] is Mus musculus. The assay can be described thus: Selectivity ratio of EC50 for mouse MC3R to EC50 for mouse MC5R.
The species entered for assay [3] is Mus musculus. The assay can be described thus: Selectivity ratio of EC50 for mouse MC3R to EC50 for mouse MC1R.
The target in assay [4] is Melanocortin receptor 3 (Mus musculus) (UniProt P33033). Description: Agonist activity at mouse MC3R expressed in HEK293 cells assessed as increase in forskolin-induced cAMP accumulation at 100 uM preincubated for 2 hrs followed by biotinylated cAMP addition and subsequent incubation for 2 hrs by AlphaScreen assay relative to NDP-MSH. The assay is classed as functional, cell-based. In a few lines:
(§1)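 HEK293 cells stably expressing mouse MC1R, MC3R, MC4R or MC5R, at 70-90% confluence, were detached with Versene at 37 °C and plated at 10,000 cells/well. Stimulation buffer was HBSS with 5 mM HEPES, 0.5 mM IBMX and 0.1% BSA, pH 7.4, plus anti-cAMP acceptor beads. Peptide from 10^-2 M DMSO stock was added and incubated 2 hr in the dark at room temperature. Forskolin at 10^-4 M was the reference stimulus.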

A further assay addresses Melanocortin receptor 3 (Mus musculus, UniProt P33033). Description: Agonist activity at mouse MC3R expressed in HEK293 cells assessed as increase in forskolin-induced cAMP accumulation preincubated for 2 hrs followed by biotinylated cAMP addition and subsequent incubation for 2 hrs by AlphaScreen assay. In kind it is functional, cell-based. In a few lines: as §1
Assay [5] concerns the target Melanocortin receptor 5 (Mus musculus) (UniProt P41149). Description: Agonist activity at mouse MC5R expressed in HEK293 cells assessed as increase in forskolin-induced cAMP accumulation at 100 uM preincubated for 2 hrs followed by biotinylated cAMP addition and subsequent incubation for 2 hrs by AlphaScreen assay relative to NDP-MSH. In kind it is functional, cell-based. In a few lines: as §1

In assay [6] the target is Melanocortin receptor 4 (Mus musculus) (UniProt P56450). The assay can be described thus: Agonist activity at mouse MC4R expressed in HEK293 cells assessed as increase in forskolin-induced cAMP accumulation at 100 uM preincubated for 2 hrs followed by biotinylated cAMP addition and subsequent incubation for 2 hrs by AlphaScreen assay relative to NDP-MSH. The assay is classed as functional, cell-based. In a few lines:
as §1

Assay [7] has as its target Melanocyte-stimulating hormone receptor (Mus musculus) (UniProt Q01727). Description: Agonist activity at mouse MC1R expressed in HEK293 cells assessed as increase in forskolin-induced cAMP accumulation at 100 uM preincubated for 2 hrs followed by biotinylated cAMP addition and subsequent incubation for 2 hrs by AlphaScreen assay relative to NDP-MSH. The assay is classed as functional, cell-based. In a few lines: as §1

The species named for assay [8] is Mus musculus. The assay can be described thus: Selectivity ratio of EC50 for mouse MC3R to EC50 for mouse MC4R.
For assay [9], the target named is Melanocortin receptor 3 (Homo sapiens) (UniProt P41968). The assay can be described thus: Agonist activity at human MC3R expressed in CHO cells assessed as increase in IBMX-induced cAMP accumulation at 10 uM after 45 mins by [125I]cAMP flash plate assay relative to MT-2.
The species named for assay [10] is Mus musculus. The assay can be described thus: Selectivity ratio of EC50 for mouse MC5R to EC50 for mouse MC1R.
Another assay addresses Melanocortin receptor 5 (Mus musculus, UniProt P41149). The assay can be described thus: Agonist activity at mouse MC5R expressed in HEK293 cells assessed as increase in forskolin-induced cAMP accumulation preincubated for 2 hrs followed by biotinylated cAMP addition and subsequent incubation for 2 hrs by AlphaScreen assay. The assay is classed as functional, cell-based. In a few lines: as §1

Assay [11] is filed under the species Mus musculus. Description: Selectivity ratio of EC50 for mouse MC4R to EC50 for mouse MC1R.

Melanocortin receptor 3 (Mus musculus), sequence (P33033 whole entry): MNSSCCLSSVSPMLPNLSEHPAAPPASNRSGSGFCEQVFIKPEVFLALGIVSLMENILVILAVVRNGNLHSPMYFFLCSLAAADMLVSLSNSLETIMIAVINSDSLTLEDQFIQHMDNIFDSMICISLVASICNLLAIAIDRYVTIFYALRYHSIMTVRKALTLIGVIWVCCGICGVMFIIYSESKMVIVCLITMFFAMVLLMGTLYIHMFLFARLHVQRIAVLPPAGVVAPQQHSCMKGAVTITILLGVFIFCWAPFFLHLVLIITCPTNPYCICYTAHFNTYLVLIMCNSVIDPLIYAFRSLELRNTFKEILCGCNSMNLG
Melanocortin receptor 3, sequence (P33033 whole entry): as above
Melanocyte-stimulating hormone receptor (Mus musculus), sequence (Q01727 whole entry, looked up): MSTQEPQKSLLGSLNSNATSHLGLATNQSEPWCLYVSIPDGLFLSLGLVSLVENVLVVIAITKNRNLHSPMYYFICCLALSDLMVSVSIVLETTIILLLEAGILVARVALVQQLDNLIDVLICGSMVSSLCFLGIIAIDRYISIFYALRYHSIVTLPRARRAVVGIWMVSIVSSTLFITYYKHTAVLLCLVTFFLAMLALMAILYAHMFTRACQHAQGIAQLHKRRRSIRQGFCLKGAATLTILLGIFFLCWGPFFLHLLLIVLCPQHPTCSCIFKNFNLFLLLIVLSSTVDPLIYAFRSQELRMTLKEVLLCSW
Melanocortin receptor 4 (Mus musculus), sequence (P56450 whole entry): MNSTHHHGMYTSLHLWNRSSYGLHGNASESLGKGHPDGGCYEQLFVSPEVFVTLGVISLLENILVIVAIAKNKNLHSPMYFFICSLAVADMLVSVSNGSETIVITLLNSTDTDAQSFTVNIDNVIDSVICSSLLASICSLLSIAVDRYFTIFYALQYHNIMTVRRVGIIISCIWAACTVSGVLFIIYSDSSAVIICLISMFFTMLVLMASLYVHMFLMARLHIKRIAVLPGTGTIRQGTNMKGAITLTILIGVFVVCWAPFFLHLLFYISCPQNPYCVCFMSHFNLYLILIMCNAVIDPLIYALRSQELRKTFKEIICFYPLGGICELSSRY
Melanocortin receptor 3 (Homo sapiens), sequence (P41968 whole entry, looked up): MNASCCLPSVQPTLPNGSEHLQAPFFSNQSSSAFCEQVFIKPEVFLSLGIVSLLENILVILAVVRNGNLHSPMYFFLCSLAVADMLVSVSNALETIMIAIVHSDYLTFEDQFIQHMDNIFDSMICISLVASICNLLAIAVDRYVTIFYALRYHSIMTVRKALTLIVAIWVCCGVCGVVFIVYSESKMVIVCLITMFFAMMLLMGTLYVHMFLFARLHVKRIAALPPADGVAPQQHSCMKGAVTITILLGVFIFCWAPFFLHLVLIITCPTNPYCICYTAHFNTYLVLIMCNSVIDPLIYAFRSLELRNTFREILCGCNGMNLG
Melanocortin receptor 5, sequence (P41149 whole entry): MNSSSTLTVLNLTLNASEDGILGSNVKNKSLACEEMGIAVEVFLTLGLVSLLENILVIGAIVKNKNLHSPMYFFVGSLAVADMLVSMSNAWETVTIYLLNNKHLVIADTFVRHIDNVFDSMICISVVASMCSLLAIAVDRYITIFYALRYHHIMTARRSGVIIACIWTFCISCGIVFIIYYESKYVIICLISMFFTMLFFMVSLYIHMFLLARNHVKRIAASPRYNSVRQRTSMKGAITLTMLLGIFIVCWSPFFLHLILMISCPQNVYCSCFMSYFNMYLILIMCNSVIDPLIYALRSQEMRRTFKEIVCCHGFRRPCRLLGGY
Melanocortin receptor 5 (Mus musculus), sequence (P41149 whole entry): as above

In the case of `C[C@@H]1NC(=O)[C@H](CC(N)=O)NC(=O)[C@H](Cc2c[nH]c3ccccc23)NC(=O)[C@H](CCCNC(=N)N)NC(=O)[C@@H](Cc2ccccc2)NC(=O)[C@@H]2CCCN2C(=O)[C@H]2CCCN2C1=O` (cyclo(P[dF]RWNA[dP])), the figures for the Ratio EC50 in the assay listed under Mus musculus [1], in the assay filed under Mus musculus [2] and in the assay listed under Mus musculus [3] were above 100, above 1000 and above 100, respectively. Also, the Activity in assay [4] came out at 55%.
Turning to `N=C(N)NCCC[C@@H]1NC(=O)[C@@H](Cc2ccccc2)NC(=O)[C@@H]2CCCN2C(=O)[C@H]2CCCN2C(=O)[C@H](CC(N)=O)NC(=O)[C@H](Cc2c[nH]c3ccccc23)NC1=O` (cyclo(P[dF]RWN[dP])), the Ratio EC50 in the assay filed under Mus musculus [3] is above 2500. Moreover, on Melanocortin receptor 3, the EC50 was above 100 µM. The Activity came out at 25% in [5], 85% in [6] and 85% in assay [7].
Regarding `C[C@@H]1NC(=O)[C@H](CC(N)=O)NC(=O)[C@H](Cc2c[nH]c3ccccc23)NC(=O)[C@H](CCCNC(=N)N)NC(=O)[C@@H](Cc2ccccc2)NC(=O)[C@@H]2CCCN2C(=O)[C@H]2CCCN2C(=O)[C@H](Cc2ccccc2)NC1=O` (cyclo(P[dF]RWNAF[dP])), the results for the Ratio EC50 in the assay filed under Mus musculus [1], in the assay filed under Mus musculus [2] and in the assay listed under Mus musculus [3] were above 300, above 1000 and above 100, respectively. Besides, in assay [4], the Activity amounted to 45%.
`C[C@@H]1NC(=O)[C@H](CN)NC(=O)[C@H](Cc2c[nH]c3ccccc23)NC(=O)[C@H](CCCNC(=N)N)NC(=O)[C@@H](Cc2ccccc2)NC(=O)[C@H](Cc2cnc[nH]2)NC(=O)[C@@H]2CCCN2C(=O)[C@H]2CCCN2C1=O` (cyclo(H[dF]RW[Dap]A[dP]P)): the Ratio EC50 in the assay filed under Mus musculus [2] is above 100; in the assay listed under Mus musculus [8] it was 25.
For `N=C(N)NCCC[C@@H]1NC(=O)[C@@H](Cc2ccccc2)NC(=O)[C@H](Cc2cnc[nH]2)NC(=O)[C@@H]2CCCN2C(=O)[C@H]2CCCN2C(=O)[C@H](CN)NC(=O)[C@H](Cc2c[nH]c3ccccc23)NC1=O` (cyclo(H[dF]RW[Dap][dP]P)), the Ratio EC50 in the assay listed under Mus musculus [2] and in the assay filed under Mus musculus [3] was above 100 throughout. Also, the Activity in assay [4] was found to be 65%.
With `CCCC[C@H](NC(C)=O)C(=O)N[C@H]1CC(=O)NCCCC[C@@H](C(=O)N2CCC[C@H]2C(=O)N[C@H](C(N)=O)C(C)C)NC(=O)[C@H](Cc2c[nH]c3ccccc23)NC(=O)[C@H](CCCNC(=N)N)NC(=O)[C@@H](Cc2ccccc2)NC(=O)[C@@H]2CCCN2C1=O`, in assay [9], the Efficacy is 12%.
Take `C[C@@H]1NC(=O)[C@H](CN)NC(=O)[C@H](Cc2c[nH]c3ccccc23)NC(=O)[C@H](CCCNC(=N)N)NC(=O)[C@@H](Cc2ccccc2)NC(=O)[C@@H]2CCCN2C(=O)[C@H]2CCCN2C(=O)[C@H](Cc2ccccc2)NC1=O` (cyclo(P[dF]RW[Dap]AF[dP])): the figures for the Activity in assay [4] and in [7] were 70% and 45%, respectively.
For the molecule `N=C(N)NCCC[C@@H]1NC(=O)[C@@H](Cc2ccccc2)NC(=O)[C@@H]2CCCN2C(=O)[C@H]2CCCN2C(=O)[C@H](Cc2c[nH]c3ccccc23)NC1=O` (cyclo(P[dF]RW[dP])), the concentration for a half-maximal effect (EC50) at Melanocortin receptor 3 was above 100 µM. The Activity in [6] was 50%.
Consider `N=C(N)NCCC[C@@H]1NC(=O)[C@@H](Cc2ccccc2)NC(=O)[C@H](Cc2cnc[nH]2)NC(=O)[C@@H]2CCCN2C(=O)[C@H]2CCCN2C(=O)[C@H](Cc2c[nH]c3ccccc23)NC1=O` (cyclo(H[dF]RW[dP]P)), for which the Activity in assay [4] came out at 60%; in assay [6] it was 65%.
Take `N=C(N)NCCC[C@@H]1NC(=O)[C@@H](Cc2ccccc2)NC(=O)[C@@H]2CCCN2C(=O)[C@H]2CCCN2C(=O)[C@H](CN)NC(=O)[C@H](Cc2c[nH]c3ccccc23)NC1=O` (cyclo(P[dF]RW[Dap][dP])): the Ratio EC50 in the assay listed under Mus musculus [10], in the assay listed under Mus musculus [3] and in the assay filed under Mus musculus [11] was above 500 each time. The EC50 at Melanocortin receptor 3 and at Melanocortin receptor 5 was above 100 µM throughout. Besides, the Activity was 35% in assay [6] and 75% in assay [7].
As to `C[C@@H]1NC(=O)[C@H](CC(N)=O)NC(=O)[C@H](Cc2c[nH]c3ccccc23)NC(=O)[C@H](CCCNC(=N)N)NC(=O)[C@@H](Cc2ccccc2)NC(=O)[C@H](Cc2cnc[nH]2)NC(=O)[C@@H]2CCCN2C(=O)[C@H]2CCCN2C(=O)[C@H](Cc2ccccc2)NC1=O` (cyclo(H[dF]RWNAF[dP]P)), the Ratio EC50 in the assay filed under Mus musculus [8] was 23.
With `C[C@@H]1NC(=O)[C@H](CN)NC(=O)[C@H](Cc2c[nH]c3ccccc23)NC(=O)[C@H](CCCNC(=N)N)NC(=O)[C@@H](Cc2ccccc2)NC(=O)[C@@H]2CCCN2C(=O)[C@H]2CCCN2C1=O` (cyclo(P[dF]RW[Dap]A[dP])), the results for the Ratio EC50 in the assay listed under Mus musculus [1] and in the assay filed under Mus musculus [2] were above 300 and above 1000, respectively. In addition, the Activity in [4] came to 70%.
